Results reported in ChEMBL document CHEMBL4251664, “Biocompatible Boron-Containing Prodrugs of Belinostat for the Potential Treatment of Solid Tumors” (ACS Med Chem Lett, 2018).
One block for each molecule: values may come before it.

What was measured:
MCF-10A = assay: Cytotoxicity against human MCF10A cells assessed as reduction in cell proliferation at 10 uM after 72 hrs by resazurin dye based fluorescence assay
[1] = Drug uptake in tumor of ovariectomized nu/nu mouse implanted with human MCF7 cells at 10 mg/kg, sc administered once daily for 22 days measured post last dose by HPLC-MS/MS analysis; type: ADME, organism-based, Neoplasm; details: female, read-out: Drug uptake
Procedure, shortened: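 After 22 days of 10 mg/kg/day subcutaneous dosing in MCF-7 xenograft mice, animals were sacrificed. Tumours were excised, homogenized and extracted, then analysed by HPLC–MS/MS for belinostat and the free boronic acid. Results are expressed as ng/g tissue.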

HeLa [2] = assay: Antiproliferative activity against human HeLa cells after 72 hrs by resazurin dye based fluorescence assay; type: functional, cell-based
MCF7 [3] = assay: Antitumor activity against human MCF7 cells implanted in ovariectomized nu/nu mouse assessed as tumor volume at 10 mg/kg, sc administered once daily for 22 days measured post last dose relative to control; type: functional
MCF7 [4] = assay: Antitumor activity against human MCF7 cells implanted in ovariectomized nu/nu mouse assessed as tumor growth inhibition at 10 mg/kg, sc administered once daily for 22 days measured post last dose relative to control; type: functional; details: 528 h, read-out: TGI
Mus musculus = assay: Toxicity in ovariectomized nu/nu mouse implanted with human MCF7 cells assessed as effect on body weight at 10 mg/kg, sc administered once daily for 22 days; type: organism-based; details: in vivo, 528 h
Procedure, shortened: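 MCF-7 xenograft in mice, dosed 10 mg/kg/day by subcutaneous injection alongside a vehicle group. Treatment ran 22 days. Body weights were compared with the vehicle group, and tumour volume was measured over the same period. At the end, mice were sacrificed and tumours removed.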

MCF7 [5] = assay: Antitumor activity against human MCF7 cells implanted in ovariectomized nu/nu mouse assessed as tumor weight at 10 mg/kg, sc administered once daily for 22 days measured post last dose (reference value: 743 +/- 142 mg); type: functional
MCF7 [6] = assay: Antiproliferative activity against human MCF7 cells after 72 hrs by resazurin dye based fluorescence assay; type: functional, cell-based; details: MCF7, 72 h
MCF7 [7] = assay: Antitumor activity against human MCF7 cells implanted in ovariectomized nu/nu mouse assessed as tumor volume at 10 mg/kg, sc administered once daily for 22 days measured post last dose (reference value: 869 +/- 173 mm3); type: functional
MCF7 [8] = assay: Antitumor activity against human MCF7 cells implanted in ovariectomized nu/nu mouse assessed as tumor volume at 10 mg/kg, sc administered once daily for 22 days measured on day 12 during compound dosing (reference value: 869 +/- 173 mm3); type: functional
MDA-MB-231 [9] = assay: Antiproliferative activity against human MDA-MB-231 cells after 72 hrs by resazurin dye based fluorescence assay; type: functional, cell-based; details: MDA-MB-231, 72 h
A549 = assay: Antiproliferative activity against human A549 cells after 72 hrs by resazurin dye based fluorescence assay; type: functional, cell-based; details: A549, 72 h
[10] = Drug level in human HeLa cells treated with (E)-3-(3-(N-phenylsulfamoyl)phenyl)-N-(4-(4,4,5,5-tetramethyl-1,3,2-dioxaborolan-2-yl)benzyloxy)acrylamide measured after 1 to 6 days by UHPLC-MS/MS analysis; type: ADME, cell-based
Procedure, shortened: (§1)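 MDA-MB-231 or HeLa cells were incubated with the pinacol boronate prodrug, and culture medium was sampled daily from day 1 to day 6. The prodrug, boronic acid forms and belinostat were separated, identified and quantified by HPLC coupled to an Orbitrap mass spectrometer. Results are in ng/mL as mean ± SEM of triplicate experiments.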

[11] = Drug level in human MDA-MB-231 cells treated with (E)-3-(3-(N-phenylsulfamoyl)phenyl)-N-(4-(4,4,5,5-tetramethyl-1,3,2-dioxaborolan-2-yl)benzyloxy)acrylamide measured after 1 to 6 days by UHPLC-MS/MS analysis; type: ADME, cell-based; procedure, shortened: as §1
HeLa [12] = assay: Prodrug conversion in human HeLa cells assessed as belinostat level after 3 days by UHPLC-MS/MS analysis; type: ADME, cell-based; details: 72 h; procedure, shortened: as §1
HeLa [13] = assay: Prodrug conversion in human HeLa cells assessed as (E)-3-((3-(3-(N-phenylsulfamoyl)phenyl)acrylamidooxy)methyl)phenylboronic acid level after 4 days by UHPLC-MS/MS analysis; type: ADME, cell-based; details: 96 h; procedure, shortened: as §1
MDA-MB-231 [14] = assay: Prodrug conversion in human MDA-MB-231 cells assessed as (E)-3-((3-(3-(N-phenylsulfamoyl)phenyl)acrylamidooxy)methyl)phenylboronic acid level after 1 day by UHPLC-MS/MS analysis; type: ADME, cell-based; details: mda-mb-231, 24 h; procedure, shortened: as §1
MDA-MB-231 [15] = assay: Prodrug conversion in human MDA-MB-231 cells assessed as belinostat level after 5 days by UHPLC-MS/MS analysis; type: ADME, cell-based; details: mda-mb-231, 120 h; procedure, shortened: as §1
HeLa [16] = assay: Prodrug conversion in human HeLa cells assessed as (E)-3-((3-(3-(N-phenylsulfamoyl)phenyl)acrylamidooxy)methyl)phenylboronic acid level after 3 days by UHPLC-MS/MS analysis; type: ADME, cell-based; details: 72 h; procedure, shortened: as §1
MDA-MB-231 [17] = assay: Prodrug conversion in human MDA-MB-231 cells assessed as belinostat level after 6 days by UHPLC-MS/MS analysis; type: ADME, cell-based; details: mda-mb-231, 144 h; procedure, shortened: as §1
MDA-MB-231 [18] = assay: Prodrug conversion in human MDA-MB-231 cells assessed as belinostat level after 1 day by UHPLC-MS/MS analysis; type: ADME, cell-based; details: mda-mb-231, 24 h; procedure, shortened: as §1
HeLa [19] = assay: Prodrug conversion in human HeLa cells assessed as (E)-3-((3-(3-(N-phenylsulfamoyl)phenyl)acrylamidooxy)methyl)phenylboronic acid level after 1 day by UHPLC-MS/MS analysis; type: ADME, cell-based; details: 24 h; procedure, shortened: as §1
MDA-MB-231 [20] = assay: Prodrug conversion in human MDA-MB-231 cells assessed as (E)-3-((3-(3-(N-phenylsulfamoyl)phenyl)acrylamidooxy)methyl)phenylboronic acid level after 4 days by UHPLC-MS/MS analysis; type: ADME, cell-based; details: mda-mb-231, 96 h; procedure, shortened: as §1
MDA-MB-231 [21] = assay: Prodrug conversion in human MDA-MB-231 cells assessed as belinostat level after 4 days by UHPLC-MS/MS analysis; type: ADME, cell-based; details: mda-mb-231, 96 h; procedure, shortened: as §1
HeLa [22] = assay: Prodrug conversion in human HeLa cells assessed as (E)-3-((3-(3-(N-phenylsulfamoyl)phenyl)acrylamidooxy)methyl)phenylboronic acid level after 2 days by UHPLC-MS/MS analysis; type: ADME, cell-based; details: 48 h; procedure, shortened: as §1
MDA-MB-231 [23] = assay: Prodrug conversion in human MDA-MB-231 cells assessed as (E)-3-((3-(3-(N-phenylsulfamoyl)phenyl)acrylamidooxy)methyl)phenylboronic acid level after 2 days by UHPLC-MS/MS analysis; type: ADME, cell-based; details: mda-mb-231, 48 h; procedure, shortened: as §1
HeLa [24] = assay: Prodrug conversion in human HeLa cells assessed as belinostat level after 2 days by UHPLC-MS/MS analysis; type: ADME, cell-based; details: 48 h; procedure, shortened: as §1
HeLa [25] = assay: Prodrug conversion in human HeLa cells assessed as (E)-3-((3-(3-(N-phenylsulfamoyl)phenyl)acrylamidooxy)methyl)phenylboronic acid level after 5 days by UHPLC-MS/MS analysis; type: ADME, cell-based; details: 120 h; procedure, shortened: as §1
MDA-MB-231 [26] = assay: Prodrug conversion in human MDA-MB-231 cells assessed as belinostat level after 2 days by UHPLC-MS/MS analysis; type: ADME, cell-based; details: mda-mb-231, 48 h; procedure, shortened: as §1
MDA-MB-231 [27] = assay: Prodrug conversion in human MDA-MB-231 cells assessed as (E)-3-((3-(3-(N-phenylsulfamoyl)phenyl)acrylamidooxy)methyl)phenylboronic acid level after 6 days by UHPLC-MS/MS analysis; type: ADME, cell-based; details: mda-mb-231, 144 h; procedure, shortened: as §1
MDA-MB-231 [28] = assay: Prodrug conversion in human MDA-MB-231 cells assessed as (E)-3-((3-(3-(N-phenylsulfamoyl)phenyl)acrylamidooxy)methyl)phenylboronic acid level after 5 days by UHPLC-MS/MS analysis; type: ADME, cell-based; details: mda-mb-231, 120 h; procedure, shortened: as §1
HeLa [29] = assay: Prodrug conversion in human HeLa cells assessed as belinostat level after 6 days by UHPLC-MS/MS analysis; type: ADME, cell-based; details: 144 h; procedure, shortened: as §1
MDA-MB-231 [30] = assay: Prodrug conversion in human MDA-MB-231 cells assessed as belinostat level after 3 days by UHPLC-MS/MS analysis; type: ADME, cell-based; details: mda-mb-231, 72 h; procedure, shortened: as §1
HeLa [31] = assay: Prodrug conversion in human HeLa cells assessed as (E)-3-((3-(3-(N-phenylsulfamoyl)phenyl)acrylamidooxy)methyl)phenylboronic acid level after 6 days by UHPLC-MS/MS analysis; type: ADME, cell-based; details: 144 h; procedure, shortened: as §1
HeLa [32] = assay: Prodrug conversion in human HeLa cells assessed as belinostat level after 5 days by UHPLC-MS/MS analysis; type: ADME, cell-based; details: 120 h; procedure, shortened: as §1
HeLa [33] = assay: Prodrug conversion in human HeLa cells assessed as belinostat level after 1 day by UHPLC-MS/MS analysis; type: ADME, cell-based; details: 24 h; procedure, shortened: as §1
HeLa [34] = assay: Prodrug conversion in human HeLa cells assessed as belinostat level after 4 days by UHPLC-MS/MS analysis; type: ADME, cell-based; details: 96 h; procedure, shortened: as §1
MDA-MB-231 [35] = assay: Prodrug conversion in human MDA-MB-231 cells assessed as (E)-3-((3-(3-(N-phenylsulfamoyl)phenyl)acrylamidooxy)methyl)phenylboronic acid level after 3 days by UHPLC-MS/MS analysis; type: ADME, cell-based; details: mda-mb-231, 72 h; procedure, shortened: as §1

concentration at 528 h [1]: 23.4 ng/g
IC50 (HeLa [2]): 0.087 µM
IC50 (MCF7 [6]): 0.096 µM
IC50 (MDA-MB-231 [9]): 0.062 µM
IC50 (A549): 0.077 µM
SMILES: O=C(/C=C/c1cccc(S(=O)(=O)Nc2ccccc2)c1)NO [BELINOSTAT]
Activity (MCF-10A): Non-Toxic
T/C (MCF7 [3]): 22.3%
inhibition in vivo at 10 mg/kg (MCF7 [4]): 77.7%
Activity (Mus musculus): Non-Toxic
Activity (MCF7 [5]): 167 mg
Activity (MCF7 [7]): 194 mm3
Activity (MCF7 [8]): 167 mm3

IC50 (HeLa [2]): 12.9 µM
IC50 (MDA-MB-231 [9]): 2.2 µM
IC50 (A549): 6.58 µM
SMILES: O=C(/C=C/c1cccc(S(=O)(=O)Nc2ccccc2)c1)NOCc1cccc(B(O)O)c1

Drug metabolism [10]: Metabolite_Detected
Drug metabolism [11]: Metabolite_Detected
SMILES: O=C(/C=C/c1cccc(S(=O)(=O)Nc2ccccc2)c1)NOCc1ccc(B(O)O)cc1

Drug metabolism (HeLa [12]): Metabolite_Notdetected
Drug metabolism (HeLa [13]): 134.7 ng/mL
Drug metabolism (MDA-MB-231 [14]): 359.1 ng/mL
Drug metabolism (MDA-MB-231 [15]): Metabolite_Notdetected
Drug metabolism (HeLa [16]): 147.9 ng/mL
Drug metabolism (MDA-MB-231 [17]): Metabolite_Notdetected
IC50 (HeLa [2]): 8.32 µM
Drug metabolism (MDA-MB-231 [18]): Metabolite_Notdetected
Drug metabolism (HeLa [19]): 303.2 ng/mL
Drug metabolism (MDA-MB-231 [20]): 198.8 ng/mL
Drug metabolism (MDA-MB-231 [21]): Metabolite_Notdetected
Drug metabolism (HeLa [22]): 188.6 ng/mL
Drug metabolism (MDA-MB-231 [23]): 262.9 ng/mL
Drug metabolism (HeLa [24]): Metabolite_Notdetected
Drug metabolism (HeLa [25]): 97.2 ng/mL
Drug metabolism (MDA-MB-231 [26]): Metabolite_Notdetected
Drug metabolism (MDA-MB-231 [27]): 155.8 ng/mL
Drug metabolism (MDA-MB-231 [28]): 168.5 ng/mL
Drug metabolism (HeLa [29]): Metabolite_Notdetected
Drug metabolism (MDA-MB-231 [30]): Metabolite_Notdetected
Drug metabolism (HeLa [31]): 66.6 ng/mL
Drug metabolism (HeLa [32]): Metabolite_Notdetected
Drug metabolism (HeLa [33]): Metabolite_Notdetected
IC50 (MDA-MB-231 [9]): 2.03 µM
Drug metabolism (HeLa [34]): Metabolite_Notdetected
Drug metabolism (MDA-MB-231 [35]): 199 ng/mL
IC50 (A549): 3.6 µM
SMILES: CC1(C)OB(c2cccc(CONC(=O)/C=C/c3cccc(S(=O)(=O)Nc4ccccc4)c3)c2)OC1(C)C
